STEP block = blocks human striatal-enriched tyrosine phosphatase; P54829; recombinant STEP, OMFP fluorogenic substrate, fluorescence; actives 0.25% (n = 360,000); inhibition, % at 20 µM;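 active means inhibition at 20 µM, scaled per plate between control wells, above about 37%, limit read from the data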;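 further: 0% = DMSO with enzyme and substrate and 100% = substrate only without enzyme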
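material = STEP tyrosine phosphatase | reagent = fluorogenic phosphatase substrate OMFP at 25 µM final | doses = single compound dose of 20 µM, 1% DMSO final | schedule = 20 min reaction, room temperature, in the dark | measured by = fluorescence, 480/540 nm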
Scp1 inh = inhibitors of human Scp-1 phosphatase | actives 0.88% (n = 340,000) | Recombinant Scp1, phosphopeptide, malachite green phosphate absorbance | Q9GZU7 | inhibition, % at 20 µM;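 active means inhibition above about 50% at 20 µM, limit read from the data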;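 further: plate controls were DMSO wells with enzyme for no effect and wells lacking enzyme for full effect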
Target sequence (Q9GZU7 76-261 limits assumed): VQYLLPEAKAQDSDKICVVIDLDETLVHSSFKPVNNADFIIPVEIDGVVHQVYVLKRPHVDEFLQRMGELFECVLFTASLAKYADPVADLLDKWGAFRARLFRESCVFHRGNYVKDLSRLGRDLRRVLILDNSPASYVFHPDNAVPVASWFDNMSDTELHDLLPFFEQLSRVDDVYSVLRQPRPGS
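Material – SCP-1 phosphatase catalytic domain, residues 76-261 · Buffer or medium – Acidic Tris acetate buffer with magnesium and detergent · Also added – Phospho 17-mer peptide substrate · Compound – single 20 µM dose, 1% DMSO · Times – 45 min room-temperature reaction, 5 min colour, 30 min stabiliser · Technique – Phosphate-binding colour reagent, absorbance read at 630 nm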
DNMT1 inh = inhibitors of human DNMT1; P26358; DNMT1 molecular beacon, Hinp1I cleavage, fluorescence; inhibition (reported as % activation of signal), % at 10 µM; actives 0.83% (n = 360,000); in the data active means inhibition above about 50%
CSN inh = inhibitors of human CSN-mediated cullin deneddylation; Q92905; Purified CSN, SCF-Nedd8-OG deneddylation, fluorescence polarization; inhibition, % at 12.5 µM; actives 0.38% (n = 360,000); AID 651999;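 active means pattern-corrected inhibition above about 35%, with an unprinted fluorescence ratio check between 0.5 and 1.5, limit read from the data, passing the limit was not always enough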;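 further: 0% = enzyme with substrate and 100% = substrate without enzyme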
Target sequence (Q92905 whole entry, looked up, one chain of several): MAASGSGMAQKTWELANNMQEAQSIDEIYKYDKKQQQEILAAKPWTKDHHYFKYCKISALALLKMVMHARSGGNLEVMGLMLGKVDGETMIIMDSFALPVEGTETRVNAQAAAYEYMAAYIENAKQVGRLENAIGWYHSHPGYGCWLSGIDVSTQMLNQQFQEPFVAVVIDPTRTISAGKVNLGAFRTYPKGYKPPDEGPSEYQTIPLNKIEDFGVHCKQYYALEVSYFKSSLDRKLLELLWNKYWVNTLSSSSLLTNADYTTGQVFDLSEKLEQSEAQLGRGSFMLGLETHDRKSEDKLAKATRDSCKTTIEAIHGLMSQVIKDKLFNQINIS
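Assay system: Purified human Csn5 enzyme expressed in HEK293T cells | Amount: Enzyme 0.24 nM | Measured by: Fluorescence polarization readout | Medium: Tris/NaCl/DTT buffer, pH 7.5 | Compound dosing: One concentration, 12.5 µM, 0.25% DMSO | Times: 90 min incubation of compound, enzyme and substrate at room temperature | Control set: no-enzyme wells high, enzyme-with-substrate wells low | Read-out: % inhibition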
SUMO1 PPI mod = alters human SUMO1 binding to SIM partners; inhibition, % at 20 µM; P63165; SUMO1 binding to a labelled peptide, TR-FRET, 1 h; AID 602429; actives 0.33% (n = 360,000); in the data active means inhibition above about 37%
LMPTP inh = blocks human LMPTP phosphatase; actives 0.22% (n = 360,000); recombinant LMPTP-A, OMFP fluorogenic substrate, fluorescence intensity; inhibition, % at 20 µM; AID 651560; P24666;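 active means compounds that cut the enzyme signal by at least half of the control window in the single-dose screen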;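 further: plate controls were DMSO wells with enzyme plus substrate for no effect and substrate without enzyme for full effect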
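Test system: LMPTP-A phosphatase enzyme; input: 0.625 nM LMPTP-A final; reagent: OMFP substrate, 400 µM final; compound dosing: 20 µM single dose, 3% DMSO; incubation: 50 min dark incubation at room temperature; measured by: endpoint fluorescence intensity from OMFP dephosphorylation; measure: % inhibition relative to no-enzyme and uninhibited control wells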
Scp1 confirm = confirmation of human Scp-1 phosphatase inhibitors | actives 61% (n = 2,500) | shares compounds with Scp1 inh | AID 540281 | inhibition, % at 20 µM | recombinant SCP-1 catalytic domain, phosphate release, malachite green absorbance;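 further: plate controls were DMSO with enzyme for no effect and buffer wells lacking enzyme for full effect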
Scp-1 MG ctr = counter-screen for Scp-1 inhibitors: colorimetric interference. shares compounds with Scp1 inh. Colorimetric interference counterscreen, malachite green absorbance 630 nm. apparent inhibition (interference), % at 20 µM. 2,500 tested, under 10 active;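 further: compounds added after enzyme reaction finished so only phosphate colour detection is probed; plate controls were DMSO wells with completed Scp-1 reaction for no effect and substrate wells lacking enzyme for full effect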
Scp1 DSF = Scp-1 (human) binding by thermal shift | shares compounds with Scp1 inh | Recombinant SCP1, Sypro Orange thermal shift Tm | thermal shift relative to vanadate control, % at 40 µM | actives 25% (n = 1,500);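 active means substances whose mean melting-temperature shift, as a percentage of the reference inhibitor's shift, reaches about 5.3%, limit read from the data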;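 further: 0% = Tm of DMSO wells and 100% = Tm with sodium orthovanadate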
* hit, by the source's call; . = no result given. An excerpt weighted towards active compounds, which were near 1.9% of everything screened.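 How the source made its calls, unless noted: active means inhibition of at least 30% at 20 µM; inactive means the rest.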

SMILES | STEP block | Scp1 inh | DNMT1 inh | CSN inh | SUMO1 PPI mod | LMPTP inh | Scp1 confirm | Scp-1 MG ctr | others
CCOC(=O)c1ccc(NC(=O)c2ccccc2)cc1 | -5 | -7 | 3 | 3 | 2 | -1 | . | .
CCC1(c2ccccc2)NC(=O)N(CC(=O)N(C)CC(=O)Nc2c(C)cccc2C)C1=O (stereo not drawn) | 0 | 2 | 0 | 2 | -8 | -1 | -5 | -3
O=C(CSc1nc(-c2ccc(F)cc2)nc2ccc(F)cc12)Nc1cccc(C(=O)O)c1 | 24 | 72* | -1 | 12 | -5 | 45 | 75* | -11 | Scp1 DSF=2
O=C(Nc1ccccc1)C1CCCN1C(=O)Nc1ccccc1[N+](=O)[O-] (stereo not drawn) | 0 | -4 | 1 | 1 | -13 | 0 | . | .
O=C(Nc1ccc(Cl)cc1)Nc1cccnc1 | -3 | 0 | -1 | -2 | 0 | 1 | . | .
COc1ccc(CN2CCN(C(=O)Cn3nc(C(=O)O)c4ccccc4c3=O)CC2)cc1F | 0 | 57* | 0 | 2 | -13 | 0 | -4 | -11
Cc1ccc(-c2nc3ccccc3o2)cc1NC(=S)NC(=O)c1cc2ccccc2o1 | 1 | -7 | 49 | -5 | -2 | 0 | . | .
Cn1nc2c(c1C(=O)O)CCCC2 | -6 | 60* | 41 | 4 | 1 | 0 | 67* | 1 | Scp1 DSF=-5
O=C(Cc1ccc(Br)cc1)NNC(=O)Nc1ccc(Cl)cc1 | 1 | 63* | 26 | 3 | 3 | 0 | 62* | -3 | Scp1 DSF=4
CCOC(=O)N1CCC(N2CC34C=CC(O3)C(C(=O)Nc3ccc(F)cc3)C4C2=O)CC1 (stereo not drawn) | -1 | 90* | -1 | 0 | 3 | 0 | -4 | -10
CC1CCN(C(=O)c2cc(-c3ccccc3O)on2)CC1 | -3 | 53* | 9 | -1 | -3 | 0 | -17 | -13
Cc1oc2c(c1C(=O)O)C(=O)c1ccccc1C2=O | 7 | -10 | -10 | 1 | -13 | -1 | . | .
O=C(CSc1ccc(-c2ccccn2)nn1)Nc1cccc(F)c1 | -1 | -2 | -4 | 1 | -3 | 1 | . | .
O=C(Nc1cccc([N+](=O)[O-])c1)Nc1cccc([N+](=O)[O-])c1 | 3 | 69* | 6 | 0 | -12 | 10 | 66* | -21 | Scp1 DSF=17*
COCCNS(=O)(=O)c1cc(-c2nn(C)c(=O)c3ccccc23)ccc1C | 2 | -4 | 2 | 0 | -1 | 0 | . | .
O=C(N/N=C/c1cc([N+](=O)[O-])ccc1Cl)c1ccc2nc[nH]c2c1 | 2 | 55* | 3 | 8 | 19 | -1 | 28 | -2
Cc1cc(OCC(=O)OCC(=O)N2c3ccccc3NC(=O)C2(C)C)ccc1Cl | -1 | 60* | 33 | 2 | 9 | 7 | 57* | -19 | Scp1 DSF=1
COc1ccc(C2=[N+](C)CCn3cccc32)c(OC)c1 | 2 | 103* | 3 | -2 | -1 | 0 | 96* | -7 | Scp1 DSF=0
CCOc1cc(/C=N/N=C2/NC(=O)C(CC(=O)O)S2)ccc1OCc1ccccc1Cl (stereo not drawn) | 8 | 75* | 1 | 3 | -3 | 1 | 64* | -17 | Scp1 DSF=-17
C[C@H](CO)N1C[C@H](C)[C@@H](CN(C)C(=O)Nc2ccc3c(c2)OCO3)Oc2ccc(NS(=O)(=O)c3cn(C)cn3)cc2C1=O | 0 | 69* | 5 | -3 | 4 | 0 | -8 | -20
Cc1noc(C)c1S(=O)(=O)Nc1ccc2c(c1)C(=O)N([C@H](C)CO)C[C@H](C)[C@@H](CN(C)C(=O)NC1CCCCC1)O2 | -2 | 56* | 9 | 2 | 7 | -1 | 21 | -6
CCCCNC(=S)Nc1ccc(C(F)(F)F)cc1 | 9 | -11 | 2 | 3 | 1 | 0 | . | .

Assay outcomes (PubChem BioAssay)
